PubChem BioAssay AID2770 (The Scripps Research Institute Molecular Screening Center, 2010)
The source made the active and inactive calls. The rule behind the calls is not given here.

What was measured:
Experiment in all cases: agonist activity on off-target TRP channel panel – cell-based, Fura-2 calcium ratio, transfected HEK293, SAR round 1, selectivity assay for TRPML3 agonist project, profiling panel (AID 2770)
[1] = tested on: HEK cells; settings: HEK293 transfected TRP channels, at 10 µM, active compounds read high
Method in brief: (§1)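 Material: Transfected or mock-transfected HEK293 cells carrying assorted TRP channels | Amount: 20-30 cells per run | Buffer or medium: pH 7.4 HEPES bath solution | Dosing: Single dose, 10 µM | Times: Compound at 20-25 h expression, 2 min recording | Technique: Fura-2 ratiometric calcium imaging | Evaluation: Fura-2 ratio change in intracellular calcium | Replication: n ≥3 independent experiments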

[2] = target: Ion channel NompC (Danio rerio) (UniProt Q7T1G6); settings: HEK293 transfected TRP channels, drTRPN1
Method in brief: as §1

[3] = target: Mucolipin-1 (Homo sapiens) (UniProt Q9GZU1); settings: HEK293 transfected TRP channels
Chain of Mucolipin-1 (Homo sapiens) (Q9GZU1 whole entry, looked up): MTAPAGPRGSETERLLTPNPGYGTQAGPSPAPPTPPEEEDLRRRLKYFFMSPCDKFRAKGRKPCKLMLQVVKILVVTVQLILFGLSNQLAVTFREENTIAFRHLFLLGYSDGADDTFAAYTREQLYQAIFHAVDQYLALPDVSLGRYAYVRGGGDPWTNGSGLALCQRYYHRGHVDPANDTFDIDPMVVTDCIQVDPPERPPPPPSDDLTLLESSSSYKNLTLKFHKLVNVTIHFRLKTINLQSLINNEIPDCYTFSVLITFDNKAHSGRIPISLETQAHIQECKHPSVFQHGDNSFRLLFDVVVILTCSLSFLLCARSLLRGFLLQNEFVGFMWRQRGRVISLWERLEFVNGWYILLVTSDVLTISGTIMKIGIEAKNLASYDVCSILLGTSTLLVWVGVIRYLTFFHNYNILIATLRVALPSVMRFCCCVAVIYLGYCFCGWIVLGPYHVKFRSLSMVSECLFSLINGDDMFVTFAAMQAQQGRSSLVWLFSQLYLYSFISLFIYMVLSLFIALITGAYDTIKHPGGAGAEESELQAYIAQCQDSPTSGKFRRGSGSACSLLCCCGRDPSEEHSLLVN
Method in brief: as §1

[4] = tested on: hTRPA1; settings: HEK293 transfected TRP channels
Method in brief: as §1

[5] = tested on: hTRPC3; settings: HEK293 transfected TRP channels
Method in brief: as §1

[6] = tested on: hTRPM2; settings: HEK293 transfected TRP channels
Method in brief: as §1

[7] = tested on: mTRPML2 (mucolipin 2); settings: HEK293 transfected TRP channels
Method in brief: as §1

[8] = tested on: mTRPV2; settings: HEK293 transfected TRP channels
Method in brief: as §1

[9] = hTRPML1 (NC) plasma membrane variant

Measured: Fura-2 340/380 ratio change

CC1CCN(S(=O)(=O)c2ccc(C(C)C)cc2)CC1
inactive: [1] -0.008 | [2] inactive; selective for TRPML3 | [3]; hTRPML1 inactive; selective for TRPML3 | [3]; [9] inactive; selective for TRPML3 | [4] inactive; selective for TRPML3 | [5] inactive; selective for TRPML3 | [6] inactive; selective for TRPML3 | [7] inactive; selective for TRPML3 | [8] inactive; selective for TRPML3

CCOc1ccc(S(=O)(=O)N2CCCCCC2)c2ccccc12
inactive: [1] -0.011 | [2] inactive; selective for TRPML3 | [3]; hTRPML1 inactive; selective for TRPML3 | [3]; [9] inactive; selective for TRPML3 | [4] inactive; selective for TRPML3 | [5] inactive; selective for TRPML3 | [6] inactive; selective for TRPML3 | [7] inactive; selective for TRPML3 | [8] inactive; selective for TRPML3

Cc1ccc(S(=O)(=O)n2nccc2-c2c(-c3ccc(Cl)cc3)noc2C)cc1
inactive: [1] -0.005 | [2] inactive; selective for TRPML3 | [3]; hTRPML1 inactive; selective for TRPML3 | [3]; [9] inactive; selective for TRPML3 | [4] inactive; selective for TRPML3 | [5] inactive; selective for TRPML3 | [6] inactive; selective for TRPML3 | [7] inactive; selective for TRPML3 | [8] inactive; selective for TRPML3
